Bioassay records as filed in PubChem.
APJ antagonist = antagonists of human apelin receptor APJ, primary screen, CHO-K1 cells, beta-arrestin complementation, luminescence. P35414. inhibition, % at 20 µM. 330,000 compounds, 0.32% hits. AID 2521, 2010;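 active means inhibition above about 40% at 20 µM, limit read from the data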;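 further: cells challenged with 10 nM apelin-13 agonist together with compound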
CXCR6 block = CXCR6 receptor inhibitors, primary screen, cell-based, beta-arrestin, luminescence, CHO-K1 PathHunter, 1536-well; 360,000 compounds, 0.36% hits; inhibition, % at 20 µM; AID 602244, 2012; C-X-C chemokine receptor type 6 (Homo sapiens), O00574; in the data active means inhibition above about 34%, passing the limit was not always enough;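 further: antagonist mode with CXCL16 agonist at 10 nM final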
Target sequence (O00574 whole entry, looked up): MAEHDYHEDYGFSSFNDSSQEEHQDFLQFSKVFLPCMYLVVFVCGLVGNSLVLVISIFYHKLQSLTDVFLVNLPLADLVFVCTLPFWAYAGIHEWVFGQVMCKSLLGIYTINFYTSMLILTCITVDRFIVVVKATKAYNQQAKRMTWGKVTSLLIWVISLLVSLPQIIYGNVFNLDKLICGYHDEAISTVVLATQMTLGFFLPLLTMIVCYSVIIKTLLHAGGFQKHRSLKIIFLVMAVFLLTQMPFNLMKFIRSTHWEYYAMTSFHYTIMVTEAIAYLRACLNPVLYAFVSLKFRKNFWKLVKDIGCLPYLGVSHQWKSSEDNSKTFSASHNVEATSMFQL
EBI2 block = EBI2 receptor antagonists, beta-arrestin recruitment, primary screen, cell-based, luminescence, 7a,25-OHC stimulation, uHTS. G-protein coupled receptor 183 (Homo sapiens), P32249. 7a,25-OHC stimulated. inhibition, % at 5 µM. 360,000 compounds, 0.81% hits; in the data active means inhibition above about 38%;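 further: enzyme fragment complementation signal reports receptor beta-arrestin coupling in cells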
CCR6 antag = CCR6 receptor antagonists, primary screen, cell-based, CHO-K1, luminescence, beta-arrestin, uHTS; CHO-K1 CCR6 PathHunter beta-arrestin, CCL20-stimulated; inhibition, % at 20 µM; 340,000 compounds, 0.49% hits; AID 493098, 2011;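 active means compounds whose inhibition of the agonist-driven luminescence signal at 20 µM reaches about 50%, limit read from the data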;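 further: cells stimulated with CCL20 at 14 nM final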
APJ agonist = agonists of human apelin receptor APJ, primary screen, CHO-K1 cells, PathHunter beta-arrestin, luminescence; P35414; 0% DMSO wells, 100% apelin; activation, % at 20 µM; 330,000 compounds, 0.11% hits; AID 2520, 2010;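 active means activation more than six SD over the plate average, tested at 20 µM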
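Assay system: CHO-K1 cells stably expressing ProLink-tagged human APJ and arrestin–beta-gal acceptor. Compound dosing: 20 µM single point, 1% DMSO. Times: 16-18 h seeding, 90 min dark compound exposure, 60 min detection. Detection: beta-gal luminescence. Evaluation: APJ–arrestin association signal. Controls: negative DMSO alone, positive Apelin-13 at 10 nM.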
CXCR6 antag conf = CXCR6 receptor antagonists, confirmation, cell-based, single concentration, beta-arrestin, luminescence. shares compounds with CXCR6 block. CHO-K1 CXCR6 PathHunter beta-arrestin. inhibition, % at 20 µM. 700 compounds, 65% hits. AID 602409, 2012;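 active means mean inhibition over four retests above 40%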;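 further: receptor stimulated with 10 nM CXCL16 agonist; beta-galactosidase fragment complementation upon beta-arrestin recruitment to receptor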
Of the large screens only hits and unclear results are named; the others gave an inactive call (follow-up assays come after a bar, where shown). Hits are enriched below; roughly 1.5% of the tested compounds scored in any of these assays.

COc1ccc(NC(=O)CN(C)C(=O)c2ccc3[nH]c4c(c3c2)CC(C)CC4)cc1 (stereo unspecified)	none
COC(=O)c1ccc(CN2C(=O)NC3(CCCc4ccccc43)C2=O)o1 (stereo unspecified)	CXCR6 block 45.9 | CXCR6 antag conf inactive
COc1cc2c(cc1OC)C(c1ccc(Cl)cc1)=NCC2	none
Nc1cccc2c1C(=O)N(C(=O)/C=C/c1cccc(F)c1)C2=O	CXCR6 block 50.4, CCR6 antag 53.0 | CXCR6 antag conf 45.0
O=C(O)c1ccc(/C=C2/SC(=S)N(Cc3ccccc3)C2=O)cc1	none (no result: APJ antagonist, APJ agonist)
C=C1C(=O)c2sccc2C(c2ccc(OC)c(OC)c2)C1COC(C)=O (stereo unspecified)	CXCR6 block 93.9, EBI2 block 60.5, CCR6 antag 92.4 (no result: APJ antagonist, APJ agonist) | CXCR6 antag conf 97.4
O=C(Nc1ccc(Br)cc1)C1CCN(c2cnccn2)CC1	none
Cc1c(NC(=O)c2ccc3c(c2)OCO3)c(=O)n(-c2ccccc2)n1C	none
CCC/C=C/c1ccc(CN2C(C)C(=O)N(Cc3cn(CCOCOC)nn3)CCS2(=O)=O)cc1 (stereo unspecified)	CXCR6 block 41.5 (no result: APJ antagonist, CCR6 antag, APJ agonist) | CXCR6 antag conf inactive
NC(N)=N/N=C/c1ccccc1	none
Cc1ccccc1C(=O)NC(CC(C)C)C(=O)OCC(=O)c1c(N)n(C)c(=O)n(C)c1=O (stereo unspecified)	none
C[C@@H]1CC=C[C@@H]2[C@H]1C(=O)N(Cc1ccccc1)[C@H]2c1ccccc1Br	CXCR6 block 35.1 (no result: APJ antagonist, APJ agonist) | CXCR6 antag conf inactive
COc1ccc(C2CC(c3ccc(Br)cc3)=NN2C(=S)Nc2ccccc2)cc1 (stereo unspecified)	none
O=C(CSc1cccc2cccnc12)N1CCCC1	CXCR6 block 51.8, CCR6 antag 70.3 | CXCR6 antag conf 69.4
COC(=O)c1ccc(/C=C(\C#N)C(=O)NC(C)c2ccccc2)cc1 (stereo unspecified)	CXCR6 block 40.5, CCR6 antag 53.1 | CXCR6 antag conf 55.1
O=[N+]([O-])c1ccc(Sc2nc3ccccc3o2)c([N+](=O)[O-])c1	CXCR6 block 43.4 | CXCR6 antag conf 45.8
CCCCC(=O)NC(=S)NNC(=O)c1ccc(OC)cc1	CXCR6 block 46.5, CCR6 antag 69.0 | CXCR6 antag conf 48.1
O=C(NC(=S)Nc1ccc([N+](=O)[O-])cc1)c1ccco1	CXCR6 block 41.6 (no result: APJ antagonist, CCR6 antag, APJ agonist) | CXCR6 antag conf inactive
COc1ccc(NC(=S)NNc2ccc([N+](=O)[O-])cc2S(=O)(=O)Nc2ccc(C)cc2C)cc1	CXCR6 block 49.2, CCR6 antag 77.2 | CXCR6 antag conf 56.4
CC(OC(=O)c1nc(-c2ccccc2)n(-c2ccccc2)n1)C(=O)Nc1cc(Cl)cc(Cl)c1 (stereo unspecified)	CXCR6 block 47.1 | CXCR6 antag conf inactive
FC(F)(F)c1nnc2n1N=C(c1cccs1)CS2	none
Nc1nc(COc2ccccc2)cs1	CXCR6 block 59.3 | CXCR6 antag conf inactive
COc1ccc(-c2csc(N3C(=O)CNC3=S)n2)cc1	CXCR6 block 42.9, CCR6 antag 60.2 (no result: APJ antagonist, APJ agonist) | CXCR6 antag conf inactive
CN(C)C(=O)c1ccc(N=Nc2c(O)c3ccccc3[nH]c2=O)cc1	none (no result: APJ antagonist, APJ agonist)
Cc1ccc(C)c(NC(=S)N2CCC(C(=O)c3ccc(F)cc3)CC2)c1	none (no result: APJ antagonist, CCR6 antag, APJ agonist)
Cc1ccc(S(=O)(=O)N2CC=C(C(=O)NCc3ccc(F)cc3)CC2)cc1	none (no result: CCR6 antag)
O=C(COC(=O)C1CCN(S(=O)(=O)c2cccs2)CC1)c1cc2ccccc2o1	CXCR6 block 34.3, CCR6 antag 74.4 | CXCR6 antag conf 41.8
CCOC(=O)c1cc([N+](=O)[O-])c([N+](=O)[O-])cc1NC(C)=O	CXCR6 block 67.4 (no result: APJ antagonist, CCR6 antag, APJ agonist) | CXCR6 antag conf 63.9
